Laboratory results taken from ChEMBL document CHEMBL1134844 (J Med Chem, 2001).

Assays:
[1] = target: 5-hydroxytryptamine receptor 1D (Homo sapiens, UniProt P28221); assay: Binding affinity in CHO-K1 cells transfected with human 5-hydroxytryptamine 1D receptor; assay type: cell-based
Outline: (§1)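 Competition binding on CHO-K1 cells stably transfected with human recombinant 5HT1D, 5HT1F or 5HT1A receptors; reported as pIC50, means of duplicates.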

[2] = Oral bioavailability in human; assay type: ADME, organism-based; conditions: in vivo
[3] = target: 5-hydroxytryptamine receptor 1B (Homo sapiens, UniProt P28222); assay: Binding affinity in CHO-K1 cells transfected with human recombinant 5-hydroxytryptamine 1B receptor; assay type: cell-based
Oryctolagus cuniculus [4] = organism: Oryctolagus cuniculus; assay: (§2) Relative binding affinity in rabbit saphenous vein functional assay compared to 5-HT
Cavia porcellus [5] = organism: Cavia porcellus; assay: Ability to inhibit [125I]- albumin extravasation into dura following electrical stimulation of trigeminal ganglion of Guinea pig; assay type: functional
Outline: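 Pentobarbitone-anaesthetised (50 mg/kg ip), ventilated guinea pigs kept at 37 °C; single jugular iv bolus of 0.01, 0.03 or 0.1 µg/kg or saline vehicle. 5 min later, [125I]BSA 50 µCi/kg iv. After another 5 min, one trigeminal ganglion was stimulated for 5 min (5 pulses/s, 5 ms, 1.2 mA). Dura gamma-counted as cpm/mg wet weight; stimulated/unstimulated ratio, mean ± SEM; vehicle controls run daily.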

Oryctolagus cuniculus [6] = organism: Oryctolagus cuniculus; assay: as §2; conditions: read-out: pA2 (converted)
Oryctolagus cuniculus [7] = organism: Oryctolagus cuniculus; conditions: Saphenous vein
[8] = Oral bioavailability in rat; assay type: ADME, organism-based; conditions: in vivo
[9] = Plasma clearance in rat; assay type: ADME, organism-based
Cavia porcellus [10] = organism: Cavia porcellus; assay: Ability to inhibit [125I]- albumin extravasation into dura following electrical stimulation of trigeminal ganglion; assay type: functional
Outline: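 Anesthetized guinea pigs (pentobarbitone 50 mg/kg ip, 37 °C, ventilated) got a single iv jugular bolus (0.01, 0.03 or 0.1 µg/kg; vehicle 0.9% saline). 5 min later 50 µCi/kg [125I]BSA iv; after another 5 min, unilateral trigeminal ganglion stimulation for 5 min (5 pulses/s, 5 ms, 1.2 mA). Dural cpm/mg wet weight was expressed as stimulated/unstimulated ratio, mean ± SEM.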

[11] = target: T1, 5-hydroxytryptamine receptor 1F (Homo sapiens, UniProt P30939); assay: Binding affinity towards human recombinant 5-hydroxytryptamine 1F receptor; outline: as §1
T1 sequence (P30939 whole entry): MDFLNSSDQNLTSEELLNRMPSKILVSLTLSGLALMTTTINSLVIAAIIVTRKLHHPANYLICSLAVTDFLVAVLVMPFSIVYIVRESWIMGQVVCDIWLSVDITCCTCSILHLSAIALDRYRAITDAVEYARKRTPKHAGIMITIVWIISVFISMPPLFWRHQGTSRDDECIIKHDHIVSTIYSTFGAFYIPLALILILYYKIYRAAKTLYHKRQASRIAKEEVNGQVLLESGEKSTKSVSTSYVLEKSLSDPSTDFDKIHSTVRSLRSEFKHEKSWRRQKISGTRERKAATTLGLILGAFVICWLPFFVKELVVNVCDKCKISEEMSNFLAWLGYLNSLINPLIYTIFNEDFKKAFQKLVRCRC

[12] = target: T2, 5-hydroxytryptamine receptor 1A (Homo sapiens, UniProt P08908); assay: binding affinity towards human recombinant 5-hydroxytryptamine 1A receptor; outline: as §1
T2 sequence (P08908 whole entry): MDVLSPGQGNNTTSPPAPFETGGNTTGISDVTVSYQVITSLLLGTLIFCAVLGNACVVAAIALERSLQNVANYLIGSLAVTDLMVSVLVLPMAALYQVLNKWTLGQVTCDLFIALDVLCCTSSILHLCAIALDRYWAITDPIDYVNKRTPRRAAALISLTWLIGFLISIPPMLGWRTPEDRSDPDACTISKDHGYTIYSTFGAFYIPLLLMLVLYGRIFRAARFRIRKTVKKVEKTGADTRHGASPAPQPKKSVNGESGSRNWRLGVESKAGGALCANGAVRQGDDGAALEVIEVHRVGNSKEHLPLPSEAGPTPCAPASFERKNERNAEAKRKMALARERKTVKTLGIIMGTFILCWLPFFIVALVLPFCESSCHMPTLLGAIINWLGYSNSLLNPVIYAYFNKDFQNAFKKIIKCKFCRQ

[13] = Volume distribution in rat; assay type: ADME, organism-based; conditions: in vivo
[14] = Beta phase half life was determined in rat; assay type: ADME, organism-based; conditions: in vivo
Oryctolagus cuniculus [15] = organism: Oryctolagus cuniculus; assay: Binding affinity towards rabbit saphenous vein value in parenthesis represents intrinsic activity for RbSv;(1 for 5-HT); assay type: functional

5-hydroxytryptamine receptor 1D, sequence (P28221 whole entry): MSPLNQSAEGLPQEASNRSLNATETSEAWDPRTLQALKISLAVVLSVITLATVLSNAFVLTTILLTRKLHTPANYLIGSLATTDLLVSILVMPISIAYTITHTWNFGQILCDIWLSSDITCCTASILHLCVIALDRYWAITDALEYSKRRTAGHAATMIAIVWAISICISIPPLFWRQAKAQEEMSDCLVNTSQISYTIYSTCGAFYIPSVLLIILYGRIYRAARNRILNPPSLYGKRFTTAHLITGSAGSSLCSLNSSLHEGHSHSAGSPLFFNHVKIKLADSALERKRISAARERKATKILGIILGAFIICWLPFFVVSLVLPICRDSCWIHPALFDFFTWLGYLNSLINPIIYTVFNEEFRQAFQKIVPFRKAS
5-hydroxytryptamine receptor 1B, sequence (P28222 whole entry): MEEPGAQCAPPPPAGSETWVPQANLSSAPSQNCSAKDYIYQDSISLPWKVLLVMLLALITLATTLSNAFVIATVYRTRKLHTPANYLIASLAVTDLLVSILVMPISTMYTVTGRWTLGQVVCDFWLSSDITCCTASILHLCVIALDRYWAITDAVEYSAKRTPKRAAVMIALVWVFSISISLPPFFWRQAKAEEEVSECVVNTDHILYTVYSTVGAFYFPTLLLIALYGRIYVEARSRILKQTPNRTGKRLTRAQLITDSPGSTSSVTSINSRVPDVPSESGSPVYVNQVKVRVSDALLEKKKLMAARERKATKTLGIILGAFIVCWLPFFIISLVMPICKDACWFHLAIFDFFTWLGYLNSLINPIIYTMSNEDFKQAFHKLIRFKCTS

SMILES | IC50 [1] | IC50 [3] | pA50 (Oryctolagus cuniculus [4]) | Kb (Oryctolagus cuniculus [6]) | further results
CN(C)CCc1c[nH]c2ccc(C[C@H]3COC(=O)N3)cc12 [ZOLMITRIPTAN] | 2.82 nM | 6.17 nM | 6.8 | – | bioavailability [2]: 40%; ED50 (Cavia porcellus [5]): ~0.012 mg/kg
CN(C)[C@H]1C[C@H](c2c[nH]c3ccc(CN4C(=O)NC(C)(C)C4=O)cc32)C1 | 3090 nM | 3800 nM | – | 589 nM | –
CN1C(=O)OCC1Cc1ccc2[nH]cc([C@H]3C[C@H](N(C)C)C3)c2c1 (stereo in doubt; 34) [listing 1 of 2 here] | – | – | 4.85 | – | –
Cc1noc(Cc2ccc3[nH]cc([C@H]4C[C@H](N(C)C)C4)c3c2)n1 | 933 nM | 1510 nM | – | 7590 nM | –
CN1C(=O)OCC1Cc1ccc2[nH]cc([C@H]3C[C@H](N(C)C)C3)c2c1 (stereo in doubt; 30) [listing 1 of 2 here] | 100 nM | 204 nM | – | – | –
N[C@H]1C[C@H](c2c[nH]c3ccc(Oc4ccccc4)cc32)C1 | 14.5 nM | 9.55 nM | < 6.5 | – | –
Cc1nc(Cc2ccc3[nH]cc([C@H]4C[C@H](N(C)C)C4)c3c2)n[nH]1 | 2040 nM | 3890 nM | – | 6610 nM | –
CN(C)[C@H]1C[C@H](c2c[nH]c3ccc(CC4COC(=O)N4)cc32)C1 (stereo in doubt; 1) [listing 1 of 2 here] | – | – | 5.72 | – | –
CNS(=O)(=O)Cc1ccc2[nH]cc(CCN(C)C)c2c1 | – | – | – | – | pA50 (Oryctolagus cuniculus [7]): 6.6; bioavailability [2]: 14%; ED50 (Cavia porcellus [5]): 0.01 mg/kg
CN(C)[C@H]1C[C@H](c2c[nH]c3ccc(CCN4C(=O)NC(C)(C)C4=O)cc32)C1 | 1480 nM | 1200 nM | – | 891 nM | –
CN(C)[C@H]1C[C@H](c2c[nH]c3ccc(CC4COC(=O)N4)cc32)C1 (stereo in doubt; 35) [listing 1 of 2 here] | 100 nM | 162 nM | – | – | –
CN[C@H]1C[C@H](c2c[nH]c3ccc(CC4COC(=O)N4)cc32)C1 (stereo partly specified) | 7.08 nM | 32.4 nM | 6.18 | – | –
CN(C)[C@H]1C[C@H](c2c[nH]c3ccc(CCN4C(=O)c5ccccc5C4=O)cc32)C1 | 195 nM | 204 nM | – | 170 nM | –
CNS(=O)(=O)Cc1ccc2[nH]cc([C@H]3C[C@H](N(C)C)C3)c2c1 | 191 nM | 275 nM | 5.25 | – | –
CN(C)[C@H]1C[C@H](c2c[nH]c3ccc(CC4COC(=O)N4)cc32)C1 (stereo in doubt; 31) [listing 1 of 2 here] | 170 nM | 562 nM | – | – | –
CN1C(=O)OCC1Cc1ccc2[nH]cc([C@H]3C[C@H](N(C)C)C3)c2c1 (stereo in doubt; 34) [listing 2 of 2 here] | 57.5 nM | 97.7 nM | – | – | –
CN(C)[C@H]1C[C@H](c2c[nH]c3ccc(CC4COC(=O)N4)cc32)C1 (stereo in doubt; 31) [listing 2 of 2 here] | – | – | 4.95 | – | –

SMILES | IC50 [1] | IC50 [3] | pA50 (Oryctolagus cuniculus [4]) | Kb (Oryctolagus cuniculus [6]) | further results
CN(C)[C@H]1C[C@H](c2c[nH]c3ccc(CC4COC(=O)N4)cc32)C1 (stereo in doubt; 35) [listing 2 of 2 here] | – | – | 5.15 | – | –
CN(C)[C@H]1C[C@H](c2c[nH]c3ccc(C(=O)NCc4ccccc4)cc32)C1 | 141 nM | 316 nM | – | 1260 nM | –
CN(C)[C@H]1C[C@H](c2c[nH]c3ccc(C(N)=O)cc32)C1 | 14.8 nM | 44.7 nM | 6.25 | – | –
CN(C)[C@H]1C[C@H](c2c[nH]c3ccc(CC4COC(=O)N4)cc32)C1 (stereo in doubt; 1) [listing 2 of 2 here] | 15.8 nM | 112 nM | – | – | bioavailability [2]: 41%; bioavailability [8]: 35%; clearance [9]: 40 mL/min/kg; ED50 (Cavia porcellus [10]): ~0.01 µg/kg; IC50 [11]: 363 nM; IC50 [12]: 3.55 µM; Vd [13]: 2.6 L/kg; half-life [14]: 84 min
N[C@H]1C[C@H](c2c[nH]c3ccc(CC4COC(=O)N4)cc32)C1 (stereo in doubt; 23) [listing 1 of 2 here] | 3.63 nM | 18.2 nM | – | – | –
CN(C)[C@H]1C[C@H](c2c[nH]c3ccc(CC(=O)NCc4ccccc4)cc32)C1 | 339 nM | 263 nM | – | 3890 nM | –
CN(C)[C@H]1C[C@H](c2c[nH]c3ccc(CCN4C(=O)CNC4=O)cc32)C1 | – | – | – | 1910 nM | –
CN(C)[C@H]1C[C@H](c2c[nH]c3ccc(CC(N)=O)cc32)C1 | 724 nM | 1350 nM | – | 16600 nM | –
N[C@H]1C[C@H](c2c[nH]c3ccc(CC4COC(=O)N4)cc32)C1 (stereo in doubt; 24) | – | – | 5.8 | – | –
CNS(=O)(=O)Cc1ccc2[nH]cc(C[C@H]3CCCN3C)c2c1 | 7.24 nM | 14.5 nM | – | – | pA50 (Oryctolagus cuniculus [15]): 6.33; ED50 (Cavia porcellus [5]): 0.0001 mg/kg
CN(C)[C@H]1C[C@H](c2c[nH]c3ccc(Oc4ccccc4)cc32)C1 | 64.6 nM | 97.7 nM | – | 240 nM | –
Cc1noc(-c2ccc3[nH]cc([C@H]4C[C@H](N(C)C)C4)c3c2)n1 | 562 nM | 832 nM | – | 955 nM | –
CN(C)[C@H]1C[C@H](Cc2c[nH]c3ccc(C[C@H]4COC(=O)N4)cc23)C1 | 28.8 nM | 141 nM | – | 1860 nM | –
CN1C(=O)OCC1Cc1ccc2[nH]cc([C@H]3C[C@H](N(C)C)C3)c2c1 (stereo in doubt; 30) [listing 2 of 2 here] | – | – | 5.21 | – | –
CC1(C)NC(=O)N(CCc2ccc3[nH]cc([C@H]4C[C@H](N)C4)c3c2)C1=O | 501 nM | 1120 nM | – | 2690 nM | –
N[C@H]1C[C@H](c2c[nH]c3ccc(CC4COC(=O)N4)cc32)C1 (stereo in doubt; 23) [listing 2 of 2 here] | – | – | 6.42 | – | –
CN(C)[C@H]1C[C@H](c2c[nH]c3ccc(CN4C(=O)CNC4=O)cc32)C1 | 2450 nM | 6310 nM | – | 9330 nM | –
